# Source: ChEMBL document CHEMBL2046302, “Fused tricyclic indoles as S1P₁ agonists with robust efficacy in animal models of autoimmune disease” (Bioorg Med Chem Lett, 2012)
# Calls of active or inactive are those of the source. The rule behind the calls is not given here.
# How the values were obtained:
# [1] = target: T1, Sphingosine 1-phosphate receptor 1 (Homo sapiens, UniProt P21453); assay: Agonist activity against human S1P1 assessed as accumulation of cAMP by HTRF assay; assay type: functional
# T1 sequence (P21453 whole entry): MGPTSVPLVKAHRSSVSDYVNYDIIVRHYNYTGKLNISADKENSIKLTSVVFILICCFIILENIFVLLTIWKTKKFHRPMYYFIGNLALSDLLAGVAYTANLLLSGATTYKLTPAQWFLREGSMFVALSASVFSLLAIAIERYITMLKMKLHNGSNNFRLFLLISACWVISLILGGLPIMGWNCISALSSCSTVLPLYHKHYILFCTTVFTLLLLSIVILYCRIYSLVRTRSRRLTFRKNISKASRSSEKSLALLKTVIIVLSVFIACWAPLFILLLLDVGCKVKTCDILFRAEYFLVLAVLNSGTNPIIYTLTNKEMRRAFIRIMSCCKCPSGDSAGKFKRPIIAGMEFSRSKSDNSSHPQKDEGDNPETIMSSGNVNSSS
# Outline: (§1)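 Agonist EC50 was read from a cAMP HTRF assay run on human, rat and mouse S1P1. Response was scaled against S1P, and values are the mean of three or more replicates.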
# [2] = target: T2, Sphingosine 1-phosphate receptor 4 (Homo sapiens, UniProt O95977); assay: Agonist activity against human S1P4 by beta arrestin recruitment assay; assay type: functional
# T2 sequence (O95977 whole entry): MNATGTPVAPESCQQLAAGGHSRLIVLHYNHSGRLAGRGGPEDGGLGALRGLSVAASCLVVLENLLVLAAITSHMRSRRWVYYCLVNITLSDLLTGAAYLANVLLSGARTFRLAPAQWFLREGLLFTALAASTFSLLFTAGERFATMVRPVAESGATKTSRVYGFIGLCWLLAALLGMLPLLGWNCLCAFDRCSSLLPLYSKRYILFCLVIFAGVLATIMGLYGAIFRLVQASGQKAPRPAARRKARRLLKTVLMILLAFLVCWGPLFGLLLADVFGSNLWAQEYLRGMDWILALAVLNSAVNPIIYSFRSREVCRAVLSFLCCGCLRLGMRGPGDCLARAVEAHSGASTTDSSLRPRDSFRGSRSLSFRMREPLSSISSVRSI
# Outline: (§2)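 Agonist EC50 at human S1P1 through S1P5 was measured by β-arrestin recruitment. Values are the mean of three or more replicates.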
# [3] = target: T1, Sphingosine 1-phosphate receptor 1; assay: Agonist activity against human S1P1 by beta arrestin recruitment assay; assay type: functional; outline: as §2
# [4] = Half life in rat liver microsome; assay type: ADME; settings: liver microsomes
# [5] = target: Sphingosine 1-phosphate receptor 1 (Mus musculus, UniProt O08530); assay: Agonist activity against mouse S1P1 assessed as accumulation of cAMP by HTRF assay; assay type: functional; outline: as §1
# Chain of Sphingosine 1-phosphate receptor 1 (Mus musculus, UniProt O08530) (O08530 whole entry): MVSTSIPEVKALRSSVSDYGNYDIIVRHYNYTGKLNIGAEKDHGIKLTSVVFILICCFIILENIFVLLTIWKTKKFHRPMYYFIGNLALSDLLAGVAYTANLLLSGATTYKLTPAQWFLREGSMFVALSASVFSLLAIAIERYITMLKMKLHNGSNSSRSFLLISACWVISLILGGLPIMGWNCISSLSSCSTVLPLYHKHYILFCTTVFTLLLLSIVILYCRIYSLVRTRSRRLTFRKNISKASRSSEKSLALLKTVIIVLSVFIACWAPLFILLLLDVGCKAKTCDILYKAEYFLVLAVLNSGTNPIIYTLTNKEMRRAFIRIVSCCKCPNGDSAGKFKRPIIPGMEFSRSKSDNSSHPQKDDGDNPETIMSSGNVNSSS
# [6] = target: Sphingosine 1-phosphate receptor 2 (Homo sapiens, UniProt O95136); assay: Agonist activity against human S1P2 by beta arrestin recruitment assay; assay type: functional; outline: as §2
# Chain of Sphingosine 1-phosphate receptor 2 (O95136 whole entry): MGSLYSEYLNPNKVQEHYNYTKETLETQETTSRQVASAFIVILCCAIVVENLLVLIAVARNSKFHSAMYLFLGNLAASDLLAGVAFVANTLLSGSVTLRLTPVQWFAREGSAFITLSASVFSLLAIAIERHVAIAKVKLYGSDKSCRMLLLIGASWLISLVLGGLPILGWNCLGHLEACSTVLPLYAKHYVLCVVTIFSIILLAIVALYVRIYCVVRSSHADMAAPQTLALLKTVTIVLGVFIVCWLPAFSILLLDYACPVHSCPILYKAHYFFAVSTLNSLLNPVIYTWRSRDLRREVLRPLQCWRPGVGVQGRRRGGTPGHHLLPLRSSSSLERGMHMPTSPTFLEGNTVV
# [7] = Cmax in Sprague-Dawley rat in Sprague-Dawley rat at 2 mg/kg, iv and 3 mg/kg, po; assay type: ADME, organism-based; settings: in vivo
# Outline: (§3)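 Male Sprague–Dawley rats received 2.0 mg/kg IV in 100% PEG400 and 3.0 mg/kg PO in 0.5% methyl cellulose. Clearance, Vss, terminal half-life, Cmax, AUClast and oral bioavailability were derived from plasma levels.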
# [8] = Terminal half life in Sprague-Dawley rat at 2 mg/kg, iv and 3 mg/kg, po; assay type: ADME, organism-based; settings: in vivo, read-out: beta t1/2 (converted); outline: as §3
# [9] = Half life in mouse liver microsome; assay type: ADME; settings: liver microsomes
# [10] = Clearance in Sprague-Dawley rat at 2 mg/kg, iv and 3 mg/kg, po; assay type: ADME, organism-based; settings: in vivo; outline: as §3
# [11] = target: Sphingosine 1-phosphate receptor 3 (Homo sapiens, UniProt Q99500); assay: Agonist activity against human S1P3 by beta arrestin recruitment assay; assay type: functional; outline: as §2
# Chain of Sphingosine 1-phosphate receptor 3 (Q99500 whole entry): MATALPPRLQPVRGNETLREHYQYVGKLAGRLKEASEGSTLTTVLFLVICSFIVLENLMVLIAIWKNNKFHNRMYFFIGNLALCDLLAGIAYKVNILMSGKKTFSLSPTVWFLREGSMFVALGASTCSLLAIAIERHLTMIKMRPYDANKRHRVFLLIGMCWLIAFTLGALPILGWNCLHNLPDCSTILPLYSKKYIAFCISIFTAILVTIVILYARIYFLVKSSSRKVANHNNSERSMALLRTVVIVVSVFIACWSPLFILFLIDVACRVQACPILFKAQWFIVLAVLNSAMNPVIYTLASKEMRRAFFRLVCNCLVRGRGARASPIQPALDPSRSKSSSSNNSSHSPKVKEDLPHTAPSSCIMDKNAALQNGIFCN
# [12] = Half life in human liver microsome; assay type: ADME; settings: liver microsomes
# [13] = AUClast in Sprague-Dawley rat in Sprague-Dawley rat at 2 mg/kg, iv and 3 mg/kg, po; assay type: ADME, organism-based; settings: plasma; outline: as §3
# [14] = target: Sphingosine 1-phosphate receptor 5 (Homo sapiens, UniProt Q9H228); assay: Agonist activity against human S1P5 by beta arrestin recruitment assay; assay type: functional; outline: as §2
# Chain of Sphingosine 1-phosphate receptor 5 (Q9H228 whole entry): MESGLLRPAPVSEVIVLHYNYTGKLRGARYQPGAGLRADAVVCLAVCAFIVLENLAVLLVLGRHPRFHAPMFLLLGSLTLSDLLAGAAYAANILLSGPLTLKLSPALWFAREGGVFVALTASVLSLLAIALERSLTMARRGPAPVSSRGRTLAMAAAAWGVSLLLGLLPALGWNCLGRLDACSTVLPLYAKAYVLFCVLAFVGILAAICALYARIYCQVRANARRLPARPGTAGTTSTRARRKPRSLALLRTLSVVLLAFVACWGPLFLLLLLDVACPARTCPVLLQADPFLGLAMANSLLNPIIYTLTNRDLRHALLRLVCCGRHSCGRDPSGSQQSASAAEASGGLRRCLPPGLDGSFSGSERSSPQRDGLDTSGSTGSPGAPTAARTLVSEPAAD
# [15] = target: Sphingosine 1-phosphate receptor 1 (Rattus norvegicus, UniProt P48303); assay: Agonist activity against rat S1P1 assessed as accumulation of cAMP by HTRF assay; assay type: functional; outline: as §1
# Chain of Sphingosine 1-phosphate receptor 1 (Rattus norvegicus, UniProt P48303) (P48303 whole entry): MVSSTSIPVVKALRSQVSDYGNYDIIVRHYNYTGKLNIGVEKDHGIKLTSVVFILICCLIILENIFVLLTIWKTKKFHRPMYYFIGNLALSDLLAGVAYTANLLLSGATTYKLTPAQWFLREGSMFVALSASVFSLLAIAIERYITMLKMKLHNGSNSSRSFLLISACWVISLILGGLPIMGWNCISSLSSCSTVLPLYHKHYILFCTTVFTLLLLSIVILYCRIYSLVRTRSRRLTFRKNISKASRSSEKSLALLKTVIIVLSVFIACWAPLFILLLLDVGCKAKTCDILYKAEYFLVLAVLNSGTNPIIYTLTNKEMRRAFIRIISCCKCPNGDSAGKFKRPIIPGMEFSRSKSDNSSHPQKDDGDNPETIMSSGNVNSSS
# [16] = Oral bioavailability in Sprague-Dawley rat at 3 mg/kg; assay type: ADME, organism-based; settings: in vivo; outline: as §3
# [17] = Volume of distribution at steady state in Sprague-Dawley rat at 2 mg/kg, iv and 3 mg/kg, po; assay type: ADME, organism-based; settings: in vivo, read-out: Vdss; outline: as §3
# Mus musculus [18] = assay: Immunosuppressant activity in BALB/c mouse assessed as reduction in circulating lymphocyte at 6 mg/kg, po measured after 5 hrs; assay type: functional, organism-based; design: dose 6 mg/kg
# Outline: (§4)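 BALB/c mice were dosed orally as a suspension in 0.5% methyl cellulose, at 6 mg/kg or 1.0 mg/kg. Circulating lymphocytes were followed over time, with readings at 5 h and 24 h.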
# Mus musculus [19] = assay: Immunosuppressant activity in BALB/c mouse assessed as reduction in circulating lymphocyte at 6 mg/kg, po measured up to 24 hrs; assay type: functional, organism-based; design: dose 6 mg/kg; outline: as §4
# Mus musculus [20] = assay: Immunosuppressant activity in BALB/c mouse assessed as reduction in circulating lymphocyte at 30 mg/kg, po measured at 24 hrs; assay type: functional, organism-based; design: dose 30 mg/kg
compound,measurement,setting,value
N#Cc1cc(-c2nc(-c3ccc4c(c3)cc3n4CCC3CC(=O)O)no2)ccc1OC(F)(F)F (racemic),EC50,[1],0.59 nM
COc1ccc(-c2nc(-c3ccc4c(c3)cc3n4CCC3CC(=O)O)no2)cc1C#N (racemic),EC50,[1],2.9 nM
CC(C)Oc1ccc(-c2nc(-c3ccc4c(c3)cc3n4CCC3CC(=O)O)no2)cc1C#N (racemic),EC50,[1],0.61 nM
"N#Cc1cc(OC(F)(F)F)cc(-c2nc(-c3ccc4[nH]c5c(c4c3)CCC5CC(=O)O)no2)c1 (single isomer, unassigned) [listing 1 of 2 here]",EC50,[2],462 nM
same,EC50,[3],36 nM
same,half-life,[4],> 1 h
same,EC50,[5],2.6 nM
same,EC50,[6],> 100000 nM
same,Cmax,[7],1400 ng/mL
same,half-life,[8],5.46 h
same,half-life,[9],> 1 h
same,clearance,[10],1.39 mL/min/kg
same,EC50,[11],> 100000 nM
same,EC50,[1],0.75 nM
same,half-life,[12],> 1 h
same,AUC(0-t),[13],11000 ng·h/mL
same,EC50,[14],15 nM
same,EC50,[15],1.8 nM
same,bioavailability,[16],32.5%
same,Vd,[17],0.734 L/kg
"N#Cc1cc(OC(F)(F)F)cc(-c2nc(-c3ccc4[nH]c5c(c4c3)CCC5CC(=O)O)no2)c1 (single isomer, unassigned) [listing 2 of 2 here]",Activity,Mus musculus [18],Active
same,Activity,Mus musculus [19],Active
same,Activity,Mus musculus [20],Active
